MrgX1 PAM: allosterically activates human MrgX1 receptor signaling. MrgX1-HEK293, Fluo-4 calcium flux, FDSS; stronger effect = higher value. 0.63% of 310,000 active. Q96LB2. B-score at 10 µM. AID 588675;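 active = plate-corrected calcium response at least 3 library SD above typical, normal starting fluorescence, not activating the receptor alone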;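 note: compound read alongside a low EC10 to EC30 dose of BAM8-22 agonist; peak minus trough fluorescence over baseline measured at the second addition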
Target sequence (Q96LB2 whole entry, looked up): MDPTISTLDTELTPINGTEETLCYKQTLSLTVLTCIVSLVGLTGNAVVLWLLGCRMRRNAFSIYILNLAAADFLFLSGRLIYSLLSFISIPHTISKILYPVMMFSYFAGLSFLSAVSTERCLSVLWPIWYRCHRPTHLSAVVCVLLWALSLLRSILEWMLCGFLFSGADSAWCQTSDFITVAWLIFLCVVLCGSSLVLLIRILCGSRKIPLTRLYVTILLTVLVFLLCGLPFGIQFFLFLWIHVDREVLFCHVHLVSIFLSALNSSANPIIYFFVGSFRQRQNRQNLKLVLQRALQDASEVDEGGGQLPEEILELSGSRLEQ
RGS4 inh: inhibitors of human RGS4; P49798; HEK293 M3R/RGS4 inducible, Fluo-4 calcium flux; stronger effect = higher value; triggered by carbachol at its EC20; B-score at 10 µM; 0.45% of 310,000 active; AID 463165;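 active = B-score, a plate-corrected calcium signal, over three deviations above library mean, with baseline fluorescence within five deviations of library mean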;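 note: RGS4 expression induced by doxycycline in cells with stable M3 receptor; B-score is computed from the integrated fluorescence ratio over baseline after carbachol; higher B-score means a larger calcium signal and so more RGS4 inhibition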
Target sequence (P49798 whole entry, looked up): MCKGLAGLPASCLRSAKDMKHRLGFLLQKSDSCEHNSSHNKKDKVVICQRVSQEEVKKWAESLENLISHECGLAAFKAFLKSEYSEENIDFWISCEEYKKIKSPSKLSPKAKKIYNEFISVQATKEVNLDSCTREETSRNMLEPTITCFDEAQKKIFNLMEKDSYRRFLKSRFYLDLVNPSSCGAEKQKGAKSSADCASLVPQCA
MrgX1 antagonist: antagonists of human MrgX1 receptor | 1.3% of 310,000 active | B-score at 10 µM | MRGX1-HEK293 calcium flux, Fluo-4, BAM8-22 antagonism; stronger effect = lower value | Q96LB2;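 active = calcium-response B-score plate-corrected more than 3 library SD below zero, starting fluorescence within 5 deviations, no agonist response on first addition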;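 note: peak minus trough fluorescence over baseline after final BAM8-22 challenge near maximal dose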
RGS4 act: RGS4 potentiation or activation | HEK293 M3R/inducible RGS4, carbachol calcium flux Fluo4; stronger effect = lower value | B-score at 10 µM | AID 463111 | 0.92% of 310,000 active;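 active = B-score of the integrated calcium signal more than 4 SD below the library mean, with starting fluorescence not abnormally high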;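 note: negative B-score means reduced calcium response which marks RGS4 activation or potentiation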
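test system = M3R-expressing HEK293 line, RGS4 induced by doxycycline | probe or stimulus = carbachol at ECmax as muscarinic agonist stimulus | timing = dye loading 30 min 37 °C, buffer rest 30 min RT | signal = calcium dye Fluo4 fluorescence | evaluation = B score from integrated fluorescence ratio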
MrgX1 agonist: activates human MrgX1 receptor signaling; Q96LB2; MrgX1-HEK293 cells, Fluo-4 calcium fluorescence, agonist mode; stronger effect = higher value; B-score at 10 µM; 0.44% of 310,000 active;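 active = calcium response B-score plate-corrected fluorescence ratio at least 3 library SD, with starting fluorescence B-score inside 5 SD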
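Test system: HEK293 cells stably expressing human MrgX1 receptor; amount: 15,000 cells per well; doses: compound delivered in addition one of three; times: overnight plating before 1 h dye loading; detection: Fluo-4 NW calcium-flux fluorescence, kinetic read; read-out basis: B-scored fluorescence response ratio; controls: positive and negative controls per plate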
A number is an active result; - = inactive; . = no result shown. This is a sample that favours compounds with a hit; in the whole collection about 3.5% have one here.

SMILES	MrgX1 PAM	RGS4 inh	MrgX1 antagonist	RGS4 act	MrgX1 agonist
CC[C@]1(c2ccccc2)C(=O)N(C(=O)OC)N1C(=O)OC	-	-	-	-	-
CC(C)c1nnc(NC(=O)COc2ccccc2[N+](=O)[O-])s1	-	-	-	-	-
CN(C)c1ccc(/C=N/N(CCO)C2=NS(=O)(=O)c3ccccc32)cc1	-	-	-	-7.9	-
Cc1ccc(S(=O)(=O)N2[C@@H](c3cccc(Cl)c3)C(C(=O)O)=CC[C@H]2c2ccc3c(c2)OCO3)cc1	7	.	-	.	-
CCOc1cccc2cc(-c3nnc(NCc4ccco4)s3)c(=O)oc12	-	-	-4.82	-	-
Cc1nc(NS(=O)(=O)c2ccccc2)sc1C(C)(C)C	-	-	-	-	-
CN1C(=O)/C(=C/c2ccc(OCc3ccc(F)cc3)cc2)N(C)C1=S	-	-	-	-	-
CCn1c(C)cs/c1=N\S(=O)(=O)c1ccccc1	-	-	-	-	-
O=S(=O)(Nc1cccc2c1CCCC2)c1ccc(Cl)cc1	-	-	-	-	-
COc1ccc(-c2cc(C)no2)cc1S(=O)(=O)Nc1cccc(CN2CCCC2)c1	-	-	-	-	-
Cc1cc(NCc2ccccc2)n2ncc(-c3ccccc3)c2n1	-	-	-	-8.73	-
C/C(O)=C(/C#N)c1nc2ccccc2[nH]1	-	-	-	-	-
Cc1nn(CCOc2ccccc2)c(=O)n1-c1ccc(Cl)cc1	10.8	-	-	-	-
NC(=O)C1CCCN1S(=O)(=O)c1ccc2ccccc2c1 (configuration not stated)	-	-	-	-	-
COc1ccc(C(=O)NNC(=S)NC(=O)c2ccc(Cl)cc2)cc1	-	-	-	-8	122
Cc1cc(C)c2nc3sc(C(=O)N4CCOCC4)c(N)c3cc2c1	-	-	-	-	49
COc1nc(N/N=C/c2ccc(C)cc2)nc(N2CCCCC2)n1	-	-	-	-	-
CCCn1c(=O)c(C(=O)NNC(=O)c2ccc(Cl)cc2Cl)c(O)c2ccccc21	-	-	-	-	38
S=c1[nH]nc(-c2cccc(Cl)c2)n1Cc1ccccc1	-	-	-	-	-
O=C(NN1C(=O)/C(=C/c2ccc(O)c(O)c2)SC1=S)c1ccccc1	-	-	-	-	31.8
Cc1ccc(/C=C2\C(=O)ON=C2c2ccccc2)o1	-	-	-	-	-
CCCc1nnc(NC(=O)C(=O)NCCN(CC)CC)s1	.	-	.	-7.3	.
O=C(Nc1ccc(Oc2ccccc2)cc1)C1CCN(c2c3c(nc4ncnn24)CCC3)CC1	-	-	-	-11.8	-
Cc1cccc(NC(=O)C23CCC(C)(/C(=N/O)C2)C3(C)C)c1 (configuration not stated)	-	-	-5.8	-	-
O=C(COC(=O)c1ccc2ccccc2c1O)NCC(F)(F)F	-	-	-	-	-
SMILES	MrgX1 PAM	RGS4 inh	MrgX1 antagonist	RGS4 act	MrgX1 agonist
COc1ccc(CC(=O)Nc2cccc(/C(C)=N/NC(=O)C3(C)CC3(Br)Br)c2)cc1 (configuration not stated)	-	-	-	-9.3	-
COc1cccc(/C=C/c2ccc3cccc(O)c3n2)c1OC	-	-	-	-7.4	-
C=CCN(CC(=O)NC1CCCC1)C(=O)C(=O)Nc1ccc2c(c1)OCCO2	-	-	-	-	-
O=C(O)CCCCCN1C(=O)/C(=C\c2ccncc2)SC1=S	-	-	-	-	34.3
CCN(CC)CCNC(=O)c1c(C)n(-c2ccccc2)c2cc(Br)c(OC)cc12	-	-	-7.26	-	-
CCOC(=O)c1cc2c(=O)n3cccc(C)c3nc2n(Cc2ccco2)c1=NC(=O)c1ccccc1	-	-	-	-7.2	-
COc1cccc(CN2CCN(C(=O)c3cc(-c4ccncc4)nc4ccc(C)cc34)CC2)c1	-	-	-	-7	-
N#Cc1c(-c2ccccc2)cc(C2CC2)nc1N	-	-	-	-	-
O=C(N/N=C/c1cn(-c2ccccc2)nc1-c1cccs1)c1ccc(Cl)cc1	-	-	-	-7	-
CC(C)c1nc(CNC(=O)C2CCC(=O)N(CCc3cccc(F)c3)C2)cs1 (configuration not stated)	-	-	-	-	-
O=C1CC(c2ccc(Cl)c([N+](=O)[O-])c2)c2ccc3ccccc3c2N1 (configuration not stated)	-	-	-7.5	-	-
COc1ccc(C(C[N+](=O)[O-])c2c(C)[nH]c3ccccc23)cc1OC (configuration not stated)	-	-	-	-	-
CCCc1nn(C)c(C(=O)Nc2ccccc2)c1Cl	-	-	-	-	-
O=C(CN1C(=O)C2C3CC(C(Br)C3Br)C2C1=O)N1CCOCC1 (configuration not stated)	-	-	-	-	-
COc1ccccc1CCC(=O)OCC(=O)Nc1cccc(S(=O)(=O)N2CCCCC2)c1	-	-	-4.74	-	-
COc1cccc(S(=O)(=O)Nc2cccc(C(=O)N3CCOCC3)c2)c1	-	-	-	-7.5	-
COc1ccc(C(=O)NC(=S)Nc2cccnc2)cc1Cl	-	-	-	-	-
CCOc1ccc(CN2CCCC(CO)(Cc3ccccc3F)C2)cc1 (configuration not stated)	-	-	-	-	64
O=[N+]([O-])c1ccc(N/N=C\c2cccnc2)nc1	-	-	-	-	-
CCOC(=O)c1cc(C#N)c(Oc2ccc(F)cc2)nc1-c1ccccc1	-	-	-	-	-
Clc1ccc(SCc2cc(-c3ccc(Cl)cc3)on2)cc1	-	-	-	-8.03	-
O=C(N/N=C/c1cc([N+](=O)[O-])ccc1O)C(O)(c1ccccc1)c1ccccc1	9.4	-	-	-	-
Cc1cc(/C=C2\SC(=S)N(C)C2=O)c(C)n1-c1cccc(O)c1	-	-	-5.7	-	-
CCc1ccc(NC(=O)COc2cccc(-n3cnnn3)c2)cc1	-	-	-	-	-
Cc1ccccc1NC(=O)Cc1nc(COC(=O)C(C)C)cs1	-	-	-	-	-
SMILES	MrgX1 PAM	RGS4 inh	MrgX1 antagonist	RGS4 act	MrgX1 agonist
O=C1CSC(c2ccccc2)N1c1ccc([N+](=O)[O-])cc1 (configuration not stated)	-	-	-	-6.97	-
COc1ccccc1C(=O)NCCC(=O)NCC(C)(C)N1CCOCC1	-	-	-	-	-
O=C(CNC(=O)c1ccco1)OCC(=O)c1ccc(Br)cc1	-	-	-	-	-
Cc1cc(=O)oc2c3c(cc(OCC(=O)N[C@@H](Cc4ccccc4)C(=O)O)c12)OC(C)(C)CC3	-	-	-	-	-
CC(C)CC(CO)N1CCN(C(=O)c2cccc(Cl)c2)CCC1=O (configuration not stated)	-	-	-	-	-
CCCNC(=O)CN1CCN(c2cc3ccccc3c(Cl)n2)CC1	-	-	-	-	-
CCN1CCCC1CNC(=O)c1ccc(Sc2ccc(F)cc2)c([N+](=O)[O-])c1 (configuration not stated)	-	-	-	-9.9	-
CCOc1ccc(C2C=C(c3ccc(F)cc3)Nc3ncnn32)cc1 (configuration not stated)	8.36	-	-	-	-
Oc1ccccc1/C=N/n1cnn(Cc2ccccc2Cl)c1=S	-	-	-6.1	-	-
CC1C(=NO)C(C)C(c2ccc(N(C)C)cc2)NC1c1ccc(N(C)C)cc1 (configuration not stated)	14	-	-	-	-
